From ChEMBL document CHEMBL1139610, “Design, synthesis, and biological evaluation of novel 4-hydro-quinoline-3-carboxamide derivatives as an immunomodulator” (2005)

Tests used:
Format in all cases: functional
[1] = In vitro percent inhibition of ConA induced T-cell proliferation at the dose 10 ug/mL
Summary of the method: (§1)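 Spleen cells sieved to single-cell suspension, red cells lysed with 0.16 M NH4Cl-Tris, washed, in RPMI-1640 + 10% FBS; seeded at 2.5×10^6/mL, stimulated with ConA 0.5 µg/mL, drug final 1, 10 or 100 µg/mL, triplicates; 72 h at 37 °C, [3H]thymidine 0.5 µCi for final 16 h; cpm counted; %inhibition = (control − drug)/control.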

[2] = In vitro percent inhibition of ConA induced T-cell proliferation at the dose 1 ug/mL; summary of the method: as §1
[3] = In vitro percent inhibition of ConA induced T-cell proliferation at the dose 100 ug/mL; summary of the method: as §1
[4] = target: T1, Tumor necrosis factor (Mus musculus) (UniProt P06804); assay: In vitro percent inhibition of tumor necrosis factor, alpha secreted by macrophage at the dose 100 ug/mL
T1 sequence (whole entry): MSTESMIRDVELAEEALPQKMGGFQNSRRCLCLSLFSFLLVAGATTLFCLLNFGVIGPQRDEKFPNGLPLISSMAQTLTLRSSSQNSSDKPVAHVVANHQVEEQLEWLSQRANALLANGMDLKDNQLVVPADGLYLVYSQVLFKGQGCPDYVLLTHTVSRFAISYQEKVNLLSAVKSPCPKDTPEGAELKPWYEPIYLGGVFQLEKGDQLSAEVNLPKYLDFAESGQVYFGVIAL
Summary of the method: (§2)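 RAW264.7 macrophages in RPMI 1640 with 10% FCS, 2 mM glutamine, gentamycin; seeded 2×10^5/mL, grown ~3 days to confluence at 37 °C, 5% CO2; LPS 10 µg/mL plus drug at final 1, 10 or 100 µg/mL for 24 h; supernatant TNF-α by ELISA; %inhibition = (control mean − drug mean)/control mean.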

[5] = In vitro percent inhibition of LPS induced B-cell proliferation at the dose 1 ug/mL
Summary of the method: (§3)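 Splenocyte single-cell suspension (red cells lysed, 0.16 M NH4Cl-Tris), RPMI-1640 + 10% FBS, 2.5×10^6/mL; LPS 10 µg/mL stimulation with drug at final 1, 10 or 100 µg/mL, triplicate wells; cultured 72 h, 37 °C, [3H]thymidine pulse 0.5 µCi last 16 h, β-counting; %inhibition = (control mean − drug mean)/control mean.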

[6] = target: T1, Tumor necrosis factor (Mus musculus); assay: In vitro percent inhibition of tumor necrosis factor, alpha secreted by macrophage at the dose 10 ug/mL; summary of the method: as §2
[7] = In vitro percent inhibition of LPS induced B-cell proliferation at the dose 10 ug/mL; summary of the method: as §3
[8] = In vitro percent inhibition of LPS induced B-cell proliferation at the dose 100 ug/mL; summary of the method: as §3
[9] = target: T1, Tumor necrosis factor (Mus musculus); assay: In vitro percent inhibition of tumor necrosis factor, alpha secreted by macrophage at the dose 1 ug/mL; summary of the method: as §2

| SMILES | inhibition at 10 µg/mL [1] | inhibition at 1 µg/mL [2] | inhibition at 100 µg/mL [3] | inhibition [4] | inhibition at 1 µg/mL [5] | inhibition [6] | inhibition at 10 µg/mL [7] | inhibition at 100 µg/mL [8] | inhibition [9] |
| --- | --- | --- | --- | --- | --- | --- | --- | --- | --- |
| CN(C)CCNC(=O)c1cnc2cc(F)ccc2c1O | -9% | -24.6% | 87.2% | – | – | – | – | – | – |
| CSc1cccc2c(O)c(C(=O)NCCN(C)C)cnc12 | 69.1% | 32% | 99.9% | – | – | – | – | – | – |
| CN(C(=O)c1c(O)c2ccccc2n(C)c1=O)c1ccccc1 [ROQUINIMEX] | 70.6% | 58.1% | 78.5% | 27.3% | 0% | 18.2% | 24.6% | 62.7% | 9.95% |
| COc1ccc2c(O)c(C(=O)NCCN(C)C)cnc2c1 | -15.3% | -40.7% | 92.8% | – | – | – | – | – | – |
| O=C(Nc1ccccc1)c1cnc2cc(Cl)ccc2c1O | 32.6% | 16.7% | 22.3% | 23.1% | -2.65% | 10.4% | 12.3% | 27.1% | 10.5% |
| CSc1ccc2ncc(C(=O)N(C)c3ccccc3)c(O)c2c1 | -155% | – | 96.3% | – | -47% | – | -144% | 65.6% | – |
| CN(C)CCNC(=O)c1cnc2ccc([N+](=O)[O-])cc2c1O | 53.2% | 41.5% | 99.9% | – | – | – | – | – | – |
| CN(C)CCNC(=O)c1cnc2ccccc2c1O | -6.94% | -14.4% | 73.6% | – | – | – | – | – | – |
| COc1ccc2c(O)c(C(=O)N(C)c3ccccc3)cnc2c1 | 29.3% | 36.5% | 53.7% | 35.7% | 41.3% | 35.7% | 24.9% | 57.5% | 12.1% |
| Cc1cc(C)c2ncc(C(=O)N(C)c3ccccc3)c(O)c2c1 | 12.9% | 1.84% | 47.1% | – | – | – | – | – | – |
| O=C(O)c1ccc(NC(=O)c2cnc3ccc(Cl)cc3c2O)cc1 | 61.5% | 12.7% | 98.9% | -5.35% | 17.8% | 32.1% | 52.9% | 87% | 0.78% |
| O=C(O)c1ccc2ncc(C(=O)Nc3cccc(Cl)c3)c(O)c2c1 | 84.8% | 87.6% | 73.4% | – | 78.5% | – | 94.3% | 94.7% | – |
| O=C(O)c1ccc2ncc(C(=O)Nc3ccccc3)c(O)c2c1 | 57.5% | 71.3% | 39.8% | – | 82.5% | 15.5% | 80.6% | 48.5% | 15.2% |
| CSc1ccc2c(O)c(C(=O)NCCN(C)C)cnc2c1 | 38.5% | 30.3% | 100% | – | – | – | – | – | – |
| CN(C(=O)c1cnc2cc(Cl)ccc2c1O)c1ccccc1 | -27.6% | -24.7% | 41.2% | 25.6% | -4.33% | 5.61% | -26.7% | 14.1% | 18.6% |
| Cc1cc(C)c2ncc(C(=O)NCCN(C)C)c(O)c2c1 | 38.5% | 0.95% | 99.6% | – | – | – | – | – | – |
| CSc1ccc2c(c1)c(O)c(C(=O)N(C)c1ccccc1)c(=O)n2C | 75.3% | 52% | 79.6% | 29.7% | 13.6% | 11.2% | 30.3% | 37.8% | 14.7% |
| O=C(O)c1ccc(NC(=O)c2cnc3ccccc3c2O)cc1 | 38.8% | 28.6% | -20.9% | 27.5% | -1.94% | 5.61% | 4.33% | 28% | 31.2% |

| SMILES | inhibition at 10 µg/mL [1] | inhibition at 1 µg/mL [2] | inhibition at 100 µg/mL [3] | inhibition [4] | inhibition at 1 µg/mL [5] | inhibition [6] | inhibition at 10 µg/mL [7] | inhibition at 100 µg/mL [8] | inhibition [9] |
| --- | --- | --- | --- | --- | --- | --- | --- | --- | --- |
| O=C(Nc1ccc(N(CCO)CCO)cc1)c1cnc2ccccc2c1O | 61% | 45.8% | 99.1% | 30.4% | 38% | 12.1% | 75.8% | 88.5% | 1.82% |
| CN(C)CC(C)(C)CNC(=O)c1cnc2cc(F)ccc2c1O | 37.2% | 20.8% | 96.3% | – | – | – | – | – | – |
| COc1ccc2c(O)c(C(=O)NCC(C)(C)CN(C)C)cnc2c1 | 29.4% | 32.6% | 98.5% | – | 48.8% | – | 72.3% | 91.6% | – |
| CN(C)CC(C)(C)CNC(=O)c1cnc2ccc(F)cc2c1O | 32.9% | -30.7% | 87.4% | – | 21.3% | – | 17.8% | 70.5% | – |
| Cc1ccc2ncc(C(=O)N(C)c3ccccc3)c(O)c2c1 | -20% | -59.3% | -1.7% | – | – | – | – | – | – |
| CCCN(CCC)C(=O)c1cnc2cc(Cl)ccc2c1O | 49.5% | 42.1% | 51.2% | -4.03% | -3.57% | 18.4% | 18.1% | 12.6% | 14.7% |
| CN(C(=O)c1cnc2cc(F)ccc2c1O)c1ccccc1 | -21.5% | -46.8% | 17.1% | – | 4% | – | 12.5% | -127% | – |
| CSc1ccc2c(O)c(C(=O)N(C)c3ccccc3)cnc2c1 | 11.8% | 26.2% | 76% | 52.7% | 31.1% | 22.2% | 17% | 83.5% | 14.6% |
| CN(C)CCNC(=O)c1cnc2ccc(Br)cc2c1O | 31.6% | -19.6% | 99.7% | – | – | – | – | – | – |
| O=C(NCCO)c1cnc2cc(Cl)ccc2c1O | 49.8% | 42.5% | 93.8% | 77.7% | 21.3% | 6.06% | 29.1% | 53.3% | – |
| CN(C(=O)c1cnc2ccccc2c1O)c1ccccc1 | 24.9% | -7.55% | -9.33% | -1.33% | 17.7% | – | 8.46% | 32.4% | 7.59% |
| CCN(C(=O)c1cnc2c(C)cc(C)cc2c1O)c1ccccc1 | 35.5% | 31.9% | 64.2% | 47.6% | 4.49% | 29.7% | 36% | 87.5% | 46.3% |
| CN(C(=O)c1cnc2cc(C(F)(F)F)ccc2c1O)c1ccccc1 | 4.11% | 54.7% | 93.6% | -3.57% | 39.8% | -5.45% | 6.41% | 64.9% | – |
| Cc1ccc2ncc(C(=O)NCCN(C)C)c(O)c2c1 | -11.2% | -27.5% | 94.9% | – | – | – | – | – | – |
| CSc1cccc2c(O)c(C(=O)N(C)c3ccccc3)cnc12 | 52.4% | 11.4% | 81.7% | -9.52% | -2.46% | – | 36.5% | 71.7% | 2.08% |
| CSc1ccc2ncc(C(=O)NCCN(C)C)c(O)c2c1 | -42.6% | -182% | 98.2% | – | -4.33% | – | -9.69% | 87.7% | – |
| CN(C)CCNC(=O)c1cnc2cc(Cl)ccc2c1O | 33.7% | 14% | 99.9% | – | – | – | – | – | – |
